# Screening results from PubChem.
# Shown are actives, neighbours in structure and some others; about 2.3% of the full set was active somewhere.
# V1R ag counter = activates human V1a receptor in oxytocin agonist counter-screen | AID 2797 | actives 0.25% (n = 320,000) | activation, % at 3 µM | CHO-V1R cells, Fluo-8 calcium fluorescence, agonist mode; 0% DMSO, 100% 3 nM vasopressin;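 active = activation above the mean activation of all tested compounds plus 3 SD, per screening run, cut at about 20% in these data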;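 also: signal is peak over basal fluorescence ratio across a 100 second FLIPR read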
# Target sequence (P37288 whole entry, looked up): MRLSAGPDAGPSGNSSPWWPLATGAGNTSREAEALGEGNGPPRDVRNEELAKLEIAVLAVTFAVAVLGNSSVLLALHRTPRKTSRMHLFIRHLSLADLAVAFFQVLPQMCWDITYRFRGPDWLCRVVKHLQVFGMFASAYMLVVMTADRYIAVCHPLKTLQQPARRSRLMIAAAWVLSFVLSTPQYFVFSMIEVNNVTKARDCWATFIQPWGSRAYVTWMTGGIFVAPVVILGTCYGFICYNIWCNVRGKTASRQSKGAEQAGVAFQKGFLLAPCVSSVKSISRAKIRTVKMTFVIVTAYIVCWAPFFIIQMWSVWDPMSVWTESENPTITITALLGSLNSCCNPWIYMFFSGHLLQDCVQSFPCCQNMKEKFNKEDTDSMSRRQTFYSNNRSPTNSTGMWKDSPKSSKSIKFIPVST
# OXTR ag = agonists of human oxytocin receptor; P30559; CHO-OTR cells, Fluo-8 calcium fluorescence; normalized: DMSO 0%, oxytocin 100%; activation, % at 3 µM; actives 0.32% (n = 320,000); AID 2435;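 active = activation above the mean of all tested compounds plus 3 SD, cutoff set per screening run, cut at about 20% in these data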;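 also: peak over basal fluorescence ratio from a 100 s FLIPR kinetic read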
# TAAR1 antagonist = antagonists of human TAAR1. AID 624466. inhibition, % at 3 µM. actives 1.5% (n = 360,000). CHO RD-HGA16 TAAR1, Fluo-8 calcium fluorescence, antagonist. Q96RJ0;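 active = inhibition above a per-plate cutoff, the mean inhibition of test compounds on that plate plus 3 SD, cut at about 49% in these data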;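 also: 0% = DMSO plus EC80 beta-PEA response and 100% = DMSO alone without agonist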
#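 Test system: hTAAR1-expressing CHO RD-HGA16 cells, Gα16-coupled; Probe or stimulus: EC80 β-phenethylamine stimulus; Compound dosing: single nominal final test compound concentration of 3 µM; Timing: 140 s kinetic read after compound, 140 s after agonist; Signal: Fluo-8 calcium-sensitive fluorescence; Measure: % inhibition of agonist calcium response; Controls: DMSO and EC80 PEA controls.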
# TAAR1 agonist = agonists of human TAAR1. Q96RJ0. CHO RD-HGA16 TAAR1, Fluo-8 calcium fluorescence; vehicle wells 0%, saturating PEA agonist 100%. activation, % at 3 µM. actives 0.99% (n = 360,000);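 active = activation above the mean activation of all test compounds in the run plus 3 SD, cut at about 38% in these data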
#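 Assay system – CHO-derived RD-HGA16 cells with stable Gα16 and human TAAR1 · Compound dosing – one-point dosing at 3 µM (nominal) · Incubation – 17-24 h seeding, 75 min 37 °C dye, 30 min RT · Measured by – kinetic Fluo-8 calcium fluorescence · Control set – DMSO vehicle as 0%, PEA at EC100 as 100% · Repeats – single well for each compound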
# OXTR potentiate = potentiators of human oxytocin receptor; CHO-OTR cells, Fluo-8 calcium fluorescence, potentiator mode; 0% = oxytocin EC15, 100% = EC100; activation, % at 3 µM; actives 0.061% (n = 320,000);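 active = activation above that plate's cutoff, the mean activation of tested compounds plus 3 SD, cut at about 6.6% in these data, passing the limit was not always enough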;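 also: 100% uses oxytocin at 75 nM as the full agonist control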
#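 Assay system: CHO cell line stably expressing human OTR | Also added: Oxytocin at about EC15, sub-maximal agonist stimulus | Times: Compound 6 min at room temperature before oxytocin, 100 s read | Measured by: Fluo-8 intracellular calcium fluorescence, ex 470-495, em 515-575 nm | Controls: EC15 oxytocin alone as 0%, 75 nM oxytocin as 100%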
# TAAR1 nonsel count = counter-screen for TAAR1 antagonists: nonselective antagonists; shares compounds with TAAR1 antagonist; counterscreen cell line, calcium fluorescence, antagonist mode; inhibition, % at 3 µM; actives 77% (n = 2,400); in the data active = inhibition above about 22%;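 also: CHO-Ga16 host cells stimulated with ATP at an EC80 level; 0% = agonist EC80 plus vehicle and 100% = vehicle without agonist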
# TAAR1 antag conf = human TAAR1 antagonism, confirmed; shares compounds with TAAR1 antagonist; actives 40% (n = 2,400); inhibition, % at 3 µM; TAAR1-expressing cells, fluorescence antagonist read-out; in the data active = inhibition above about 49%;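 also: CHO-Ga16 host cells challenged with agonist PEA near its EC80; 0% = agonist at EC80 plus vehicle and 100% = vehicle with no agonist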
# Ga16 nonsel ag = nonselective Ga16 agonism, counter-screen; shares compounds with TAAR1 antagonist; Ga16-expressing cells, calcium fluorescence, agonist counterscreen; activation, % at 3 µM; actives 18% (n = 2,400); in the data active = activation above about 12%;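 also: 0% = vehicle wells and 100% = saturating stimulus response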
# TAAR1 ag counter = TAAR1 agonism, antagonist counter-screen. shares compounds with TAAR1 antagonist. hTAAR1 cell line, fluorescence activation, agonist mode. activation, % at 3 µM. actives 2% (n = 2,400). AID 651955; in the data active = activation above about 37%;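 also: CHO cells stably expressing TAAR1 with calcium dye readout; 0% = DMSO vehicle and 100% = full agonist response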
# Starred values were filed as active, the others as inactive; / = no result shown.
SMILES,V1R ag counter,OXTR ag,TAAR1 antagonist,TAAR1 agonist,OXTR potentiate,TAAR1 nonsel count,TAAR1 antag conf,Ga16 nonsel ag,TAAR1 ag counter
COc1ccc(C(=O)Nc2cccc(NC(C)=O)c2)cc1OC,0,0,-12,3,-1,/,/,/,/
CN(C)c1ccc(C(=O)C(=O)N2CCN(c3ccccc3)CC2)cc1,/,/,-5,1,/,/,/,/,/
CCOc1ccc(-n2c(C)cc(/C=N/NC(=O)C(N)=O)c2C)cc1,-1,0,-26,-1,2,/,/,/,/
O=C(Nc1ccc(F)c(Cl)c1)NC1CC1,2,0,105*,2,-3,-5,2,10,15
COc1ccccc1N1CCN(C(=O)c2ccc(-c3nc4ccccc4s3)o2)CC1,-2,-3,54*,2,-4,22*,35,3,-1
CCNCC(=O)N1c2ccccc2CCc2ccc(NC(=O)OC(C)C)cc21,1,2,-15,3,-2,/,/,/,/
COc1ccc(CNC(=O)C(c2ccco2)N(Cc2cccs2)C(=O)Cc2cccs2)cc1 (configuration not stated),9,1,75*,20,-13,35*,63*,9,7
COc1cc(NC(=O)c2ccc(-c3cccc([N+](=O)[O-])c3)o2)ccc1NC(=O)C(C)C,0,1,63*,8,-10,31*,45,6,4
COc1cccc(CNC(=O)CCC2CCCN(C(=O)c3ccccc3N(C)C)C2)c1 (configuration not stated),1,0,-10,-1,-6,/,/,/,/
Cc1nn(-c2ccccc2)c(C)c1C(=O)OCC(=O)N1c2ccccc2NC(=O)C1(C)C,1,-2,71*,19,-21,40*,53*,9,9
COc1ccc(NC(=O)CN2C(=O)NC(C)(Cc3ccc(OC)c(OC)c3)C2=O)cc1 (configuration not stated),/,/,-22,2,/,/,/,/,/
CCSC1=C(C#N)C(c2ccccc2Cl)C(C(=O)c2cccs2)C(O)(C(F)(F)F)N1 (configuration not stated),2,0,-11,0,-22,/,/,/,/
CCOCCCNC(=O)c1cc(-c2ccc(Br)s2)nc2ccccc12,1,-1,2,0,-1,/,/,/,/
COc1ccc(NC(=O)C2(C)CCN2C(=O)c2ccccc2CCc2ccccc2)cc1OC (configuration not stated),/,/,65*,5,/,18,43,6,16
O=C(c1cc(=O)[nH]c2ccccc12)N1CCN(S(=O)(=O)c2ccc3ccccc3c2)CC1,0,0,67*,19,7,30*,49,8,6
COC(=O)[C@@H](N[C@H](/C=C/c1ccccc1)[C@@H](O)Cc1ccccc1)c1ccccc1,/,/,26,0,/,/,/,/,/
O=C(Nc1ccc(Cl)c(S(=O)(=O)N2CCOCC2)c1)c1ccc2c(c1)OCO2,6,6,66*,17,-8,32*,46,15*,12
CCCOc1ccc(N2C(=O)CC(NCc3ccc(S(N)(=O)=O)cc3)C2=O)cc1 (configuration not stated),0,-1,-4,1,1,/,/,/,/
C[C@H](CO)N1C[C@H](C)[C@@H](CN(C)C(=O)Nc2ccc(-c3cccs3)cc2)OCc2cn(nn2)CCCC1=O,/,/,8,0,/,/,/,/,/
COc1cccc(-c2ccc(NC(=O)C3CCCN(Cc4ccccn4)C3)cc2)c1 (configuration not stated),/,/,8,4,/,/,/,/,/
COc1ccc(C2CC(=O)C(c3ccccc3)=CN2Cc2ccccc2)cc1 (configuration not stated),/,/,58*,2,/,28*,48,3,9
COc1ccccc1-c1cccc(-c2nc(C(=O)Nc3nccs3)cc3c2[C@H](CCO)N(C(C)=O)C3)c1,/,/,71*,7,/,30*,51*,7,5
Cc1cc(C(=O)Nc2cccc(NC(=O)c3ccco3)c2)ccc1[N+](=O)[O-],/,/,58*,11,/,14,26,8,4
CC(C)(C)OC(=O)C[C@H]1C/C=C\C[C@H](CC(=O)N(CCO)Cc2ccccc2)C(=O)N[C@@H](c2ccccc2)COC1=O,0,-1,56*,21,-8,30*,44,9,5
C[C@@H](C(=O)NC1CCCCC1)N1C(=O)N2CCc3c([nH]c4ccccc34)[C@@]2(C)C1=O,-1,-1,9,1,0,/,/,/,/
SMILES,V1R ag counter,OXTR ag,TAAR1 antagonist,TAAR1 agonist,OXTR potentiate,TAAR1 nonsel count,TAAR1 antag conf,Ga16 nonsel ag,TAAR1 ag counter
CC(=O)c1c(COC(=O)c2cccc(C)c2)nc2ccccc2[n+]1[O-],4,0,50*,8,-14,28*,38,8,7
CCN(CC)S(=O)(=O)c1ccc(NC(=O)c2cc(-c3ccccc3)nc3ccccc23)cc1,0,0,54*,3,-10,27*,35,8,-2
COc1ccc(Nc2nc(C(=O)N3CCc4cc(OC)c(OC)cc4C3)cs2)cc1,-1,-2,57*,2,-1,22*,32,5,0
CCOc1ccc(/C=C/C(O)=C2/C(=O)NC3(C)CC2c2ccccc2O3)cc1OC (configuration not stated),0,-2,60*,12,-16,27*,49*,10,23
Cc1cccc(N2CCN(C(=O)CCn3c(=O)[nH]c4ccsc4c3=O)CC2C)c1 (configuration not stated),4,4,60*,12,-14,23*,45,8,8
COC(=O)C1=C(C)N(Cc2ccccc2C(F)(F)F)C(=NCc2ccc(OC)cc2)NC1c1ccc(Cl)cc1 (configuration not stated),/,/,17,10,/,/,/,/,/
CCc1nc2ccc(C(=O)NCCc3c[nH]c4ccccc34)cn2c1N(C)CCCc1ccccc1,/,/,18,0,/,/,/,/,/
CN(C)CCNC(=O)c1ccc(CS(=O)(=O)c2c(Cl)cccc2Cl)o1,0,0,4,0,1,/,/,/,/
CCC(=O)Nc1cccc(NC(=O)CSc2nnnn2Cc2ccccc2)c1,1,-1,-4,5,-12,/,/,/,/
CC1=NNC(=O)C1Oc1ccccc1 (configuration not stated),0,1,-12,2,-4,/,/,/,/
Cc1cccn2c(=O)c3cc(C#N)c(=NC(=O)c4cccs4)n(CCCOC(C)C)c3nc12,-1,-2,67*,14,-8,24*,48,9,8
